Compound activity as filed in PubChem BioAssay.
The list is not random: actives were taken first. Their share in the collection is about 2.6%.
DENV2 CPE: inhibitors of DENV2 cytopathic effect; DENV2-infected cells, cytopathic effect rescue, plate reader; CPE inhibition, % at 9.99 µM; 350,000 tested, 1.7% active; AID 651640; in the data active = CPE inhibition above about 20%, passing the limit was not always enough; inconclusive = no clear call, values can overlap the other calls; tested in BHK-21 cells
ERAP1 HTS inh: ERAP1 (human) enzyme inhibition | Q9NZ08 | recombinant ERAP1, Leu-AMC fluorescence, 60 min | inhibition, % at 10.7 µM | 340,000 tested, 0.15% active;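 active = mean replicate inhibition of at least 30%, or all replicates individually reaching that 30% level; inactive = mean below 30% and not every replicate reaching it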
Target sequence (Q9NZ08 whole entry, looked up): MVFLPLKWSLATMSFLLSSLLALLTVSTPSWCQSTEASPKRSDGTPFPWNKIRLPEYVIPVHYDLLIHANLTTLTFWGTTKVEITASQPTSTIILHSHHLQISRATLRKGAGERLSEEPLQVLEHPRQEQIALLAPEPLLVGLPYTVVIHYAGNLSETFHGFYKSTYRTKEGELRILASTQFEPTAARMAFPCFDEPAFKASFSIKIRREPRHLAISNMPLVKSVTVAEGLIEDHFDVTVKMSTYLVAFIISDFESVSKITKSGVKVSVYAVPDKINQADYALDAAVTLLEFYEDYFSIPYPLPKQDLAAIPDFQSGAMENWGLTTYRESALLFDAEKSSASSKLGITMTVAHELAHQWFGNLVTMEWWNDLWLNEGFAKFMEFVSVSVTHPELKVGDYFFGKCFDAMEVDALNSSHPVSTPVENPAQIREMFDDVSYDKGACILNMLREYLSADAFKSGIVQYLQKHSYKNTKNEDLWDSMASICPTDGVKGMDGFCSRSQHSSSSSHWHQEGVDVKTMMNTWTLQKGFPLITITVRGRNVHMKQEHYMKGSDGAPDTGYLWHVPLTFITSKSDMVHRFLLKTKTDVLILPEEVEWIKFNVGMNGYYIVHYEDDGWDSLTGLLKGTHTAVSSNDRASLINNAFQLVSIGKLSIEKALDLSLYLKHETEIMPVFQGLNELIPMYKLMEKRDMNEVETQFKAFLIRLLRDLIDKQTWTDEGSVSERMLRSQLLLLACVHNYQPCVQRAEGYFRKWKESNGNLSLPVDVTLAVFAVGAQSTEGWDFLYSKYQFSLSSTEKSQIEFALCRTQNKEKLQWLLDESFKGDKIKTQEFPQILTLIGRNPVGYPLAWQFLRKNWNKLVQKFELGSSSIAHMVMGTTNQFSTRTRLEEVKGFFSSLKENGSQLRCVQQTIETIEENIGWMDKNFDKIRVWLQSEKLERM
E-selectin induc: E-selectin induction on HUVECs. HUVEC E-selectin immunofluorescence imaging; normalized: neutral wells 0, TNF-alpha wells 100. activation, % at 7.58 µM. 260,000 tested, 0.37% active;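 active = mean E-selectin-positive cell signal at least 10% of the positive control, reached in at least 60% of replicates, without over 20% cell loss; inconclusive = no rule given, readout overlaps actives, possibly toxicity-flagged; inactive = the rest, including those meeting only one limit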
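Test system: HUVEC | Signal: Immunofluorescence imaging | Read-out: Percent E-selectin-positive cells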
F508del corr: CFTR F508del correction in bronchial cells. AID 720511. CFBE cells, YFP halide quenching; stimulated with forskolin plus potentiator P3; % fluorescence drop versus neutral controls. 350,000 tested, 0.36% active. activity (quench increase), % at 7.58 µM;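 active = mean added fluorescence quench of at least 8% versus neutral control, with both replicates also reaching 8%; inconclusive = only one of the mean or replicate conditions met; inactive = mean below 8% and not both replicates reaching 8%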;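 also: cells transiently co-express mutant CFTR-F508del with the halide-sensitive YFP; corrector assay measuring rescue of mutant channel to the surface after 24 h compound exposure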
miR-122 sensor: blocks miR-122 activity in Huh7 sensor cells. Huh7 miR-122 Renilla luciferase sensor, 48 h; neutral wells = 0, positive control = 100. 340,000 tested, 0.3% active. activation (reporter increase), % at 12.5 µM. AID 602342;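 active = mean replicate activation score at least 90 and every replicate individually at or above 90; inconclusive = only one of the two criteria met; inactive = neither criterion met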;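 also: higher luciferase means less miR-122 activity so hits act as miR-122 inhibitors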
INS-1E GSIS act: primary screen for activators of insulin secretion dependent on glucose, INS-1E cells, GLuc reporter luminescence; INS-1E GLuc reporter insulin secretion, 2-3 h; activation, % at 16.6 µM; 370,000 tested, 0.61% active;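 active = lowest replicate activation of at least 40%, so every replicate reaches that level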
Each line names hits and unclear results; the compound was inactive in the other large screens; ! = not active in a repeat.

Cc1ccc(S(=O)(=O)Nc2ccc3c(c2)C(=O)N([C@H](C)CO)C[C@H](C)[C@@H](CN(C)Cc2ccc(C(=O)Nc4ccccc4N)cc2)O3)cc1	DENV2 CPE 20.2 (no result: miR-122 sensor)
O=C(C1CCCC1)N1C[C@H]2[C@@H](c3ccccc31)[C@@H](CO)N2C(=O)c1ccccc1	DENV2 CPE 51
C[C@H](CO)N1C[C@H](C)[C@H](CN(C)S(=O)(=O)c2cccs2)OCCCC[C@H](C)Oc2ccc(NC(=O)Nc3ccc(F)cc3)cc2C1=O	none
CC(C)NC(=O)Nc1ccc2c(c1)C(=O)N([C@H](C)CO)C[C@@H](C)[C@H](CN(C)C(=O)Nc1ccc(F)cc1)OCCCC[C@@H](C)O2	none (no result: E-selectin induc)
O=C(NNC(=O)c1cc2cc3ccccc3nc2s1)c1cccc(C(F)(F)F)c1	INS-1E GSIS act 75.1 (no result: DENV2 CPE, ERAP1 HTS inh, E-selectin induc, F508del corr)
O=C(O)CN1C(=O)/C(=C\c2cc(Br)ccc2OCc2ccc(Cl)cc2)SC1=S	DENV2 CPE inconclusive, E-selectin induc 49.3 (no result: miR-122 sensor, INS-1E GSIS act)
CSc1nc(-c2ccc(C)cc2)[nH]c1S(=O)(=O)c1ccccc1	miR-122 sensor 126 (no result: DENV2 CPE, ERAP1 HTS inh, E-selectin induc, F508del corr, INS-1E GSIS act)
CC(=O)c1ccc(OCCCC(=O)NC2CCCc3ccccc32)cc1 (stereo not drawn)	DENV2 CPE 22 (no result: E-selectin induc)
C[C@@H]1CCCCO[C@H](CN(C)C(=O)c2ccccc2)[C@@H](C)CN([C@@H](C)CO)C(=O)c2cc(NC(=O)CCC(F)(F)F)ccc2O1	none
Cn1c(COc2ccccc2O)[n+](C)c2ccccc21	none
C[C@H]1CCCCO[C@@H](CN(C)C(=O)Nc2cccc3ccccc23)[C@@H](C)CN([C@@H](C)CO)C(=O)c2cc(NC(=O)Cc3ccccc3)ccc2O1	DENV2 CPE 83.4
CCCC#Cc1ccc2c(c1)O[C@H](CN(C)C(=O)C1CCC1)[C@H](C)CN([C@H](C)CO)S2(=O)=O	DENV2 CPE 36
COc1ccc(-c2ccc([C@@H]3[C@H](CO)N4CCCCN(C(=O)NC(C)C)C[C@@H]34)cc2)cc1	DENV2 CPE 64
CCOc1ccc(Cl)cc1C1=CC(=O)C[C@H](c2ccc(OC)cc2)C1	F508del corr 9.1 (no result: DENV2 CPE)
CN(C(=O)c1ccc2c(c1)SC1=NS(=O)(=O)CCN12)C(c1ccccc1)c1ccccc1	INS-1E GSIS act 93 (no result: DENV2 CPE, ERAP1 HTS inh, E-selectin induc, F508del corr, miR-122 sensor)
CO[C@H]1CN(C)C(=O)c2cc(NC(C)=O)ccc2OC[C@H](C)N(C(=O)Cc2cccnc2)C[C@@H]1C	none (no result: miR-122 sensor)
CCOC(=O)C1=C(COC(=O)/C=C/c2ccc(O)c(OC)c2)NC(=O)NC1C (stereo not drawn)	INS-1E GSIS act 58.7 (no result: E-selectin induc, miR-122 sensor)
COCC(=O)Nc1ccc2c(c1)[C@H]1C[C@H](CC(=O)NCc3cccc(F)c3)O[C@@H](CO)[C@H]1O2	none
C[C@@H]1CN([C@@H](C)CO)S(=O)(=O)c2ccc(C#CCN(C)C)cc2O[C@@H]1CN(C)C(=O)C1CCC1	none
C[C@H](CO)N1C[C@H](C)[C@H](CN(C)S(=O)(=O)c2ccc(Cl)cc2)OCCCC[C@H](C)Oc2ccc(NC(=O)CCC(F)(F)F)cc2C1=O	DENV2 CPE inconclusive
COc1ccc2c3c([nH]c2c1)[C@@H](CO)N(C(=O)CN(C)C)CC31CN(CC2CCCC2)C1	DENV2 CPE 28 (no result: miR-122 sensor)
NS(=O)(=O)c1ccc(NC(=O)CCC(=O)N2CCOCC2)cc1	E-selectin induc 34.2 (no result: miR-122 sensor)
CCCC(=O)Nc1ccc2c(c1)OC[C@@H](C)N(Cc1ccccn1)C[C@H](C)[C@H](OC)CN(C)C2=O	none (no result: miR-122 sensor)
CCC(=O)N1C[C@H](C)[C@@H](OC)CN(C)C(=O)c2cc(NC(=O)c3cc(C)on3)ccc2OC[C@@H]1C	none (no result: DENV2 CPE, ERAP1 HTS inh)
COc1cc(NS(=O)(=O)c2ccc3c(c2)NC(=O)CO3)cc(OC)c1	none
CN1CCN(C(=O)C[C@@H]2CC[C@H]3[C@@H](COC[C@H](O)CN3C(=O)C3CCCC3)O2)CC1	DENV2 CPE 76
CCC(=O)N1CC(=O)N2[C@@H](CO)[C@H](c3ccc(C#Cc4cccnc4)cc3)[C@@H]2C1	none (no result: miR-122 sensor)
C[C@H](CO)N1C[C@H](C)[C@@H](CN(C)C(=O)NC2CCCCC2)OCCCC[C@H](C)Oc2ccc(NC(=O)NC3CCCCC3)cc2C1=O	none
COc1ccccc1Nc1nnc(SCC(=O)NC(=O)Nc2ccc3c(c2)OCCO3)s1	INS-1E GSIS act 81 (no result: DENV2 CPE, ERAP1 HTS inh, F508del corr, miR-122 sensor)
CCCC#Cc1ccc([C@@H]2[C@@H](CO)N(C(=O)C3CC3)[C@H]2C#N)cc1	DENV2 CPE 63 (no result: miR-122 sensor)
Cc1ccc2ncccc2c1	DENV2 CPE 55 (no result: E-selectin induc)
CO/N=C/C(C#N)=C/c1ccc(OC)c(OC)c1	INS-1E GSIS act 60 (no result: E-selectin induc, miR-122 sensor)
COC(=O)C1=C(C)N(Cc2cccc(C(F)(F)F)c2)C(=NCC2CC2)NC1c1ccc(F)cc1 (stereo not drawn)	DENV2 CPE 61 (no result: miR-122 sensor)
C[C@@H]1CN([C@H](C)CO)C(=O)c2cc(NC(=O)Cn3cnnn3)ccc2O[C@H]1CN(C)Cc1ccc(Oc2ccccc2)cc1	none
COc1cccc(C(=O)Nc2cc3c(cc2C(C)=O)OCCO3)c1	DENV2 CPE 76.1
COc1ccc(NC(=O)Nc2ccc3c(c2)C(=O)N([C@@H](C)CO)C[C@@H](C)[C@H](CN(C)C(=O)NC2CCCCC2)OCCCC[C@@H](C)O3)cc1	none
COc1ccc(C(=O)c2cnc[nH]2)cc1	none (no result: ERAP1 HTS inh, E-selectin induc)
Cc1cc(C)c(S(=O)(=O)N2CCN=C2c2ccccc2)cc1C	miR-122 sensor 100.0 (no result: DENV2 CPE, ERAP1 HTS inh, E-selectin induc, F508del corr, INS-1E GSIS act)
C[C@@H]1CN([C@@H](C)CO)C(=O)CCCn2nncc2CO[C@H]1CN(C)Cc1cccc2c1OCCCO2	DENV2 CPE 45.4!
CC(C)C#Cc1ccc2c(c1)O[C@H](CN(C)Cc1ccncc1)[C@H](C)CN([C@@H](C)CO)S2(=O)=O	none (no result: ERAP1 HTS inh)
O=C(O)CN1C(=O)/C(=C\c2ccccc2OCc2ccccc2)SC1=S	none
CCCNC(=O)N1C[C@H](O)COC[C@@H]2O[C@@H](CC(=O)N3CCOCC3)CC[C@H]21	DENV2 CPE 108
CCNc1nc(Oc2ccc(C#N)cc2)cc(C(F)(F)F)n1	INS-1E GSIS act 105 (no result: E-selectin induc, miR-122 sensor)
C[C@H](CO)N1C[C@H](C)[C@H](CN(C)C(=O)C2CCCCC2)Oc2ncc(-c3cccnc3)cc2C1=O	none (no result: DENV2 CPE, ERAP1 HTS inh)
C[C@@H]1COC(=O)[C@H](Cc2ccc(F)cc2)C/C=C\C[C@@H](CC(=O)N[C@H](CO)Cc2ccccc2)C(=O)N1	DENV2 CPE 41 (no result: miR-122 sensor, INS-1E GSIS act)
C[C@@H]1CN([C@@H](C)CO)S(=O)(=O)c2ccc(C#CC3CC3)cc2O[C@H]1CN(C)Cc1cncnc1	none (no result: DENV2 CPE, ERAP1 HTS inh)
COCC(=O)Nc1ccc2c(c1)C(=O)N(C)[C@H]1CC[C@H](CC(=O)NCc3ccccc3)O[C@H]1CO2	none
O=C(N[C@@H]1CC[C@H](CCNS(=O)(=O)c2ccc(Cl)cc2)O[C@H]1CO)c1ccccn1	none
COc1cccc(NC(=O)CN(C)C(=O)Cn2[nH]c(=O)c3ccccc3c2=O)c1	DENV2 CPE inconclusive, INS-1E GSIS act 41
CCNC(=O)C[C@H]1CC[C@@H]2[C@H](COC[C@@H](O)CN2C(=O)C2CCOCC2)O1	none
C[C@H](CO)N1C[C@H](C)[C@H](CN(C)S(=O)(=O)c2cccs2)Oc2c(NS(=O)(=O)c3ccccc3)cccc2C1=O	none
Cc1ccc(/C=C/C(=O)NC2CCCCCCC2)o1	INS-1E GSIS act 57.8 (no result: DENV2 CPE, ERAP1 HTS inh, E-selectin induc, F508del corr, miR-122 sensor)
Cc1ccc(S(=O)(=O)NCC[C@H]2CC[C@@H](NC(=O)c3cccc(F)c3)[C@H](CO)O2)cc1	DENV2 CPE inconclusive (no result: miR-122 sensor)
